Measurements: ChEMBL document CHEMBL1156199, “Synthesis of new acridone derivatives, inhibitors of NS3 helicase, which efficiently and specifically inhibit subgenomic HCV replication” (J Med Chem, 2010)
The source made the active and inactive calls. The rule behind the calls is not given here.

Tests used:
[1] = system: Hepatitis C virus; experiment: Antiviral activity against HCV 1b infected in human HuH7 cells assessed as inhibition of viral RNA replication after 4 days by replicon assay; type: functional, organism-based, Hepacivirus hominis; conditions: genotype 1b, Huh-7, 96 h
Summary of the method: (§1)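 Huh-7 cells carrying genotype 1b subgenomic replicon; compounds in DMSO tested from 1 to 200 μM or 1 μM to 1 mM depending on solubility; luminescence-based replicon RNA amplification assay; EC50 = concentration reducing luminescence by 50%.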

[2] = system: NS3 helicase (Hepatitis C virus genotype 1a); experiment: Inhibition of HCV 1a NS3 helicase by fluorimetry
[3] = Cytotoxicity against human HuH7 cells after3 days by XTT assay
[4] = Therapeutic index, ratio of CC50 for human HuH7 cells to EC50 for HCV 1b; type: cell-based, Huh-7; conditions: read-out: Ratio CC50/EC50
Summary of the method: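 Therapeutic index calculated as CC50 (XTT, replicon-bearing Huh-7 cells) divided by EC50 (luminescence replicon assay, genotype 1b).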

[5] = system: Hepatitis C virus; experiment: Antiviral activity against HCV 1b infected in human HuH7 cells assessed as inhibition of viral RNA replication at 5.8 uM after 4 days by replicon assay; type: functional, Hepacivirus hominis; conditions: genotype 1b, Huh-7, 96 h; summary of the method: as §1
[6] = Inhibition of HCV NS3 helicase in presence of 0.5 mM ATP; parameters: species or system Hepacivirus hominis
[7] = Inhibition of HCV NS3 helicase in presence of 1.5 mM ATP; parameters: species or system Hepacivirus hominis
[8] = Inhibition of HCV NS3 helicase in presence of 2.5 mM ATP; parameters: species or system Hepacivirus hominis
[9] = system: Hepatitis C virus; experiment: Antiviral activity against HCV 1b infected in human HuH7 cells assessed as inhibition of viral RNA replication at 2.7 uM after 4 days by replicon assay; type: functional, Hepacivirus hominis; conditions: genotype 1b, Huh-7, 96 h; summary of the method: as §1
[10] = Inhibition of HCV 3a NS3 helicase by fluorimetry; parameters: species or system Hepatitis C virus subtype 3a
Summary of the method: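 Fluorometric helicase unwinding assay with a dsDNA substrate at 37 °C; NS3 helicase domain (genotype […], from patient-derived RNA) expressed in baculovirus and purified from insect cells, used at 50 nM; IC50 = concentration reducing helicase activity by 50%, relative to DMSO control.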

[11] = system: Hepatitis C virus; experiment: Antiviral activity against HCV 1b infected in human HuH7 cells assessed as inhibition of viral RNA replication at 10 uM after 4 days by replicon assay; type: functional, Hepacivirus hominis; conditions: genotype 1b, Huh-7, 168 h, in the assay text read “after 7 days” for “after 4 days”
Summary of the method: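 Huh-7 cells with genotype 1b subgenomic replicon seeded at 4 × 10⁵ per dish in DMEM, grown 7 days with 0, 1, 10 or 100 μM compound; 5 μg total RNA reverse transcribed (3UTR, oligo(dT)15, random hexamer primers), equal cDNA used for real-time PCR (45 cycles, 56 °C annealing) to quantify replicon RNA.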

[12] = system: Hepatitis C virus; experiment: Antiviral activity against HCV 1b infected in mutant human HuH7 cells assessed as inhibition of viral RNA replication after 4 days by replicon assay; type: functional, organism-based, Hepacivirus hominis; conditions: genotype 1b, Huh-7, 96 h
[13] = system: Nucleic Acid; experiment: Binding affinity to […] assessed as inhibition of ethidium bromide DNA intercalation by gel migration retardation assay; type: nucleic-acid assay; conditions: Hepacivirus hominis
Summary of the method: (§2)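 dsNA gel migration retardation assay on dsDNA: compound (100 or 500 μM) incubated with dsDNA, ethidium bromide staining; intercalation read as partial or total loss of the dsDNA band; DMSO as negative and epidoxorubicin as positive control.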

[14] = system: Nucleic Acid; experiment: Binding affinity to […] assessed as inhibition of ethidium bromide DNA intercalation at 100 uM by gel migration retardation assay; type: nucleic-acid assay; conditions: Hepacivirus hominis; summary of the method: as §2
[15] = system: Nucleic Acid; experiment: Binding affinity to HCV dsRNA assessed as inhibition of ethidium bromide RNA intercalation by gel migration retardation assay; type: nucleic-acid assay; conditions: Hepacivirus hominis
Summary of the method: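 dsRNA gel migration retardation assay: compound incubated with dsRNA, ethidium bromide staining; intercalation read as partial or total disappearance of the dsRNA band; DMSO and epidoxorubicin controls.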

| Compound | EC50 [1] | IC50 [2] | CC50 at 72 h [3] | selectivity ratio [4] | other results |
| --- | --- | --- | --- | --- | --- |
| O=C(Nc1ccncc1)c1cccc2c(=O)c3cccc(OCc4ccccc4)c3[nH]c12 | > 100 µM | 8 µM | > 100 µM | – | – |
| COc1cc(NC(=O)c2cccc3c(=O)c4cccc(OC)c4[nH]c23)cc(OC)c1OC | 203 µM | 751 µM | > 500 µM | > 2.5 | – |
| COc1cccc2c(=O)c3cccc(C(=O)Nc4cc(Cl)ccn4)c3[nH]c12 | – | 35.8 µM | 171 µM | – | inhibition at 5.8 µM [5]: 30% |
| COc1cccc2c(=O)c3cc(F)cc(C(=O)Nc4ccccn4)c3[nH]c12 | – | 4.7 µM | > 100 µM | – | IC50 [6]: 6.5 µM; IC50 [7]: 4.7 µM; IC50 [8]: 5.1 µM; inhibition at 2.7 µM [9]: 30% |
| COc1cccc2c(=O)c3cc(F)cc(C(=O)Nc4cccnc4)c3[nH]c12 | 0.98 µM | 8.6 µM | > 1000 µM | > 1000 | IC50 [10]: 7.3 µM; IC50 [6]: 10.9 µM; IC50 [7]: 8.6 µM; IC50 [8]: 9.9 µM; inhibition at 10 µM [11]: 85%; EC50 [12]: 251 µM |
| COc1cccc2c(=O)c3cc(Cl)cc(C(=O)Nc4cc(Cl)ccn4)c3[nH]c12 | > 100 µM | 1.5 µM | > 100 µM | – | IC50 [6]: 1.1 µM; IC50 [7]: 1.5 µM; IC50 [8]: 1.1 µM |
| [N-]=[N+]=N[C@]1(CO)O[C@@H](n2ccc(N)nc2=O)[C@H](O)[C@@H]1O [4'-AZIDOCYTIDINE] | – | – | > 200 µM | > 143 | – |
| COc1cccc2c(=O)c3cccc(C(=O)Nc4cccnc4)c3[nH]c12 | 3.5 µM | 20.6 µM | > 100 µM | > 28 | Activity [13]: Active; Activity [14]: Active |
| NC(=O)c1ncn([C@@H]2O[C@H](CO)[C@@H](O)[C@H]2O)n1 [RIBAVIRIN] | 17.6 µM | – | 1060 µM | 60.2 | – |
| COc1cccc2c(=O)c3cc(F)cc(C(=O)Nc4cc(Cl)ccn4)c3[nH]c12 | > 100 µM | 46.3 µM | > 100 µM | – | – |
| COc1cccc2c(=O)c3cc(Cl)cc(C(=O)Nc4cccnc4)c3[nH]c12 | 0.96 µM | 54.6 µM | 19.3 µM | 20.1 | – |
| COc1cccc2c(=O)c3cc(Cl)cc(C(=O)Nc4ccccn4)c3[nH]c12 | 5 µM | 64.7 µM | 15.8 µM | 3.2 | Activity [15]: inactive |
| COc1cccc2c(=O)c3cccc(C(=O)Nc4ccccn4)c3[nH]c12 | 2.3 µM | 6.2 µM | 2.5 µM | 1.1 | Activity [13]: Active |
